In ChEMBL document CHEMBL2010704 (J Med Chem, 2012):
Calls of active or inactive are those of the source. The calls are words filed in the database; no cut-off is given here.

What was measured:
ABCG2 [1] = biological target: T1, ABCG2 (Homo sapiens, UniProt Q9UNQ0); assay: Inhibition of ABCG2-mediated mitoxantrone efflux in HEK293 cells at 1 uM by flow cytometry relative to 5 uM of GF120918; type: cell-based; details: HEK293 cells with ABCG2-mediated efflux, probe mitoxantrone
T1 sequence (Q9UNQ0 whole entry): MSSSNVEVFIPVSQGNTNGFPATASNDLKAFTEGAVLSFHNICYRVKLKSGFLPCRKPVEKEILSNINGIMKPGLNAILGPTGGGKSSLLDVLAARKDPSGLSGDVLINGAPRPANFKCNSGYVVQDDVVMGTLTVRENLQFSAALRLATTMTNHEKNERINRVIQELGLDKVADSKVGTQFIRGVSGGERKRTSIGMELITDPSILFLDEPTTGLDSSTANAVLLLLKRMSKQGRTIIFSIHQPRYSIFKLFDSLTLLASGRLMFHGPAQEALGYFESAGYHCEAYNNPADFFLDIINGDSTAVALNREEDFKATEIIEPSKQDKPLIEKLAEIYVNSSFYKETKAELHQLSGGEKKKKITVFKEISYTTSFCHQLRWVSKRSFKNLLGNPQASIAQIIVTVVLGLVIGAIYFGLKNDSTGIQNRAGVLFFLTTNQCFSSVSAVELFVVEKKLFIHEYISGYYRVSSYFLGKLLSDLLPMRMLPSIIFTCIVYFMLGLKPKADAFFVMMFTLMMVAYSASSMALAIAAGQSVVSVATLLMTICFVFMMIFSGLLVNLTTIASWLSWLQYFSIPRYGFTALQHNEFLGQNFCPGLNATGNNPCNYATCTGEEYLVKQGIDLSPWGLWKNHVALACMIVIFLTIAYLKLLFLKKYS
Summary of the method: (§1)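 HEK293-ABCG2 cells seeded at 1 × 10^5 cells/well and grown 48 h, then loaded with 5 μM mitoxantrone for 30 min at 37 °C with or without compound. Cells washed in PBS and trypsinized; intracellular fluorescence read by flow cytometry on at least 10,000 events. […] IC50 from a concentration range; mean ± SD, n ≥ 3.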

ABCG2 [2] = biological target: T1, ABCG2; assay: Inhibition of ABCG2-mediated mitoxantrone efflux in HEK293 cells at 5 uM by flow cytometry relative to 5 uM of GF120918; type: cell-based; details: HEK293 cells with ABCG2-mediated efflux, probe mitoxantrone; summary of the method: as §1
[3] = biological target: T2, Broad substrate specificity ATP-binding cassette transporter ABCG2 (Homo sapiens, UniProt Q9UNQ0); assay: Inhibition of ABCG2-mediated mitoxantrone efflux in HEK293 cells by flow cytometry; type: cell-based
T2 sequence (Q9UNQ0 whole entry): T1 sequence (Q9UNQ0 whole entry)
Summary of the method: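 HEK293-ABCG2 cells seeded at 1 × 10^5 cells/well and grown 48 h, then loaded with 5 μM mitoxantrone for 30 min at 37 °C with or without compound. Cells washed in PBS and trypsinized; intracellular fluorescence read by flow cytometry on at least 10,000 events.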

P-glycoprotein (ABCB1) [4] = biological target: T3, P-glycoprotein (ABCB1) (Homo sapiens, UniProt P08183); assay: Inhibition of P-glycoprotein/ABCB1-mediated mitoxantrone efflux in HEK293 cells at 1 uM by flow cytometry relative to 5 uM of GF120918; type: cell-based; details: HEK293 cells with P-glycoprotein/ABCB1-mediated efflux, probe mitoxantrone
P-glycoprotein (ABCB1) [5] = biological target: T3, P-glycoprotein (ABCB1); assay: Inhibition of P-glycoprotein/ABCB1-mediated mitoxantrone efflux in HEK293 cells at 5 uM by flow cytometry relative to 5 uM of GF120918; type: cell-based; details: HEK293 cells with P-glycoprotein/ABCB1-mediated efflux, probe mitoxantrone
MRP1 (ABCC1) = MRP1 (ABCC1) (Homo sapiens, UniProt P33527); assay: Inhibition of MRP1/ABCC1-mediated calcein efflux in HEK293 cells at 1 uM by flow cytometry relative to untreated control; type: cell-based; details: HEK293 cells with MRP1/ABCC1-mediated efflux, probe calcein
[6] = tested on: P-glycoprotein 1 (Homo sapiens); assay: Inhibition of P-glycoprotein/ABCB1-mediated mitoxantrone efflux in HEK293 cells at 5 uM by flow cytometry relative to untreated control; details: HEK293 cells with P-glycoprotein/ABCB1-mediated efflux, probe mitoxantrone
[7] = Cytotoxicity against human HEK293 cells transfected with ABCG2 after 72 hrs by MTT assay; type: ADME, cell-based; details: read-out: IG50
Summary of the method: (§2)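 HEK293-ABCG2 cells (DMEM high glucose, 10% FBS, 0.75 mg/mL G418) seeded at 1 × 10^4 cells/well, left overnight, then exposed to increasing compound concentrations (up to 100 μM) for 72 h at 37 °C, 5% CO2. Viability read by MTT colorimetric assay and expressed as % of control cells in medium with 0.1% DMSO (v/v).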

ABCG2 [8] = assay: Therapeutic index, ratio of GI50 for human HEK293 cells transfected with ABCG2 to IC50 for ABCG2-mediated mitoxantrone efflux in HEK293 cells; type: cell-based; details: HEK293 cells transfected with ABCG2, probe mitoxantrone
Summary of the method: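 Therapeutic index is IG50 for cytotoxicity (72-h MTT in HEK293-ABCG2 cells) divided by IC50 for inhibition of ABCG2-mediated mitoxantrone efflux measured by flow cytometry.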

HEK293 [9] = assay: Cytotoxicity against human HEK293 cells transfected with ABCG2 at 10 uM after 72 hrs by MTT assay; type: ADME, cell-based; details: hek293, 72 h; summary of the method: as §2
HEK293 [10] = assay: Effect on ABCG2 expression in human HEK293 cells at 0.2 to 10 uM after 72 hrs by Western blotting analysis; type: functional, cell-based
HEK293 [11] = assay: Drug uptake in human HEK293 cells transfected with ABCG2 after 30 mins by LC-ESI-MS/MS analysis relative to control; type: ADME, cell-based; details: hek293, 0.5 h
HEK293 [12] = assay: Drug uptake in human HEK293 cells transfected with ABCG2 after 30 mins by LC-ESI-MS/MS analysis in presence of GF120918 relative to control; type: ADME, cell-based; details: hek293, 0.5 h
[13] = biological target: T2, Broad substrate specificity ATP-binding cassette transporter ABCG2; assay: Noncompetitive inhibition of ABCG2 expressed in HEK293 cells in presence of mitoxantrone; type: cell-based
[14] = biological target: T2, Broad substrate specificity ATP-binding cassette transporter ABCG2; assay: Inhibition of ABCG2 expressed in human HEK293 assessed as potentiation of mitoxantrone-mediated cytotoxicity at 0.2 uM after 72 hrs by MTT assay relative to control; type: cell-based; details: hek293, 72 h
Summary of the method: (§3)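 Chemosensitization: HEK293-ABCG2 cells seeded at 1 × 10^4 cells/well, left overnight, then co-treated for 72 h at 37 °C, 5% CO2 with compound plus increasing mitoxantrone or SN-38 (0−0.5 μM). Viability measured by MTT and expressed as % of untreated control. Mean ± SD from at least three independent experiments, each in triplicate.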

HEK293 [15] = assay: Drug metabolism in human HEK293 cells transfected with ABCG2 at 0.2 to 1 uM after 72 hrs; type: ADME, cell-based; details: hek293, 72 h
[16] = biological target: T2, Broad substrate specificity ATP-binding cassette transporter ABCG2; assay: Inhibition of ABCG2 expressed in human HEK293 assessed as potentiation of SN-38-mediated cytotoxicity at 0.2 uM after 72 hrs by MTT assay relative to control; type: cell-based; details: hek293, 72 h; summary of the method: as §3
HEK293 [17] = assay: Cytotoxicity against human control HEK293 cells assessed as cell death at 100 uM after 72 hrs by MTT assay; details: hek293, 72 h

MRP1 (ABCC1), sequence (P33527 whole entry): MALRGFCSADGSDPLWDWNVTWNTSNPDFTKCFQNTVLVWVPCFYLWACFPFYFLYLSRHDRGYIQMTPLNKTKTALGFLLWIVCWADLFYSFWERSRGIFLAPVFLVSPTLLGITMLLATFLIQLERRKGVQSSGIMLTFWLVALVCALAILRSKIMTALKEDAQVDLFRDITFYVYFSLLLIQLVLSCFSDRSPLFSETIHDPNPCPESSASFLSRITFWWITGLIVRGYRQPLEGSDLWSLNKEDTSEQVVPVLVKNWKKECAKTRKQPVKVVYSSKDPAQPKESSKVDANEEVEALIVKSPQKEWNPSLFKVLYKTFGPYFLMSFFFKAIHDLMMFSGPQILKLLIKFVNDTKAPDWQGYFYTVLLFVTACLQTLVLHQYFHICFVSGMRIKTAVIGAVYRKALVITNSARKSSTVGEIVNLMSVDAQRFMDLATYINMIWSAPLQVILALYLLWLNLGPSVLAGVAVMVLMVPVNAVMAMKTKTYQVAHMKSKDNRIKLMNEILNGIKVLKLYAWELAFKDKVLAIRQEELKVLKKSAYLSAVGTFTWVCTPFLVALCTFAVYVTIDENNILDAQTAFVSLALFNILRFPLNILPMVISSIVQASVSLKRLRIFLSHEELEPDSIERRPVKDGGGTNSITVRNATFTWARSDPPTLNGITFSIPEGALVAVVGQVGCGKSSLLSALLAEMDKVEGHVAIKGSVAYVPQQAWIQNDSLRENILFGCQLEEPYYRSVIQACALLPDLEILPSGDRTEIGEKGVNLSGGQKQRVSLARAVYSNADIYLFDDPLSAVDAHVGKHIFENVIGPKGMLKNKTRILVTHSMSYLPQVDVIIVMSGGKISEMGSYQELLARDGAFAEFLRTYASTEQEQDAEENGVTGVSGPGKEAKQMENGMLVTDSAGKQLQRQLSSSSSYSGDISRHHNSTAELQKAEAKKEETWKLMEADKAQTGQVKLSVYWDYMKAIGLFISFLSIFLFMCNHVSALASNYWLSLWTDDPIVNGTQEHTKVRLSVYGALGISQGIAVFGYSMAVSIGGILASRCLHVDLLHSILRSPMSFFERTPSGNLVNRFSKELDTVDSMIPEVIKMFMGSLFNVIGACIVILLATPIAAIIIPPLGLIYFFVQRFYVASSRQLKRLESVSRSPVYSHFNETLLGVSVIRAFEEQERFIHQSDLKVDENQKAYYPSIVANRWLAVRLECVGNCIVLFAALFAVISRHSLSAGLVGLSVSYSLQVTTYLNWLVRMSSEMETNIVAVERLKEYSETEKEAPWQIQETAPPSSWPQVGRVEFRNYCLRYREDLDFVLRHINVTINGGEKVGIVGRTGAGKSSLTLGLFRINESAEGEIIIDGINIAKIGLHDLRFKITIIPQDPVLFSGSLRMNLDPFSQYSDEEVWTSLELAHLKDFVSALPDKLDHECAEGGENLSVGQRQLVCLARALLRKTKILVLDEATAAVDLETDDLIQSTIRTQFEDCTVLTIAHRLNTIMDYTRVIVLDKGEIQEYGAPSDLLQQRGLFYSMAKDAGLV
T3 sequence (P08183 whole entry): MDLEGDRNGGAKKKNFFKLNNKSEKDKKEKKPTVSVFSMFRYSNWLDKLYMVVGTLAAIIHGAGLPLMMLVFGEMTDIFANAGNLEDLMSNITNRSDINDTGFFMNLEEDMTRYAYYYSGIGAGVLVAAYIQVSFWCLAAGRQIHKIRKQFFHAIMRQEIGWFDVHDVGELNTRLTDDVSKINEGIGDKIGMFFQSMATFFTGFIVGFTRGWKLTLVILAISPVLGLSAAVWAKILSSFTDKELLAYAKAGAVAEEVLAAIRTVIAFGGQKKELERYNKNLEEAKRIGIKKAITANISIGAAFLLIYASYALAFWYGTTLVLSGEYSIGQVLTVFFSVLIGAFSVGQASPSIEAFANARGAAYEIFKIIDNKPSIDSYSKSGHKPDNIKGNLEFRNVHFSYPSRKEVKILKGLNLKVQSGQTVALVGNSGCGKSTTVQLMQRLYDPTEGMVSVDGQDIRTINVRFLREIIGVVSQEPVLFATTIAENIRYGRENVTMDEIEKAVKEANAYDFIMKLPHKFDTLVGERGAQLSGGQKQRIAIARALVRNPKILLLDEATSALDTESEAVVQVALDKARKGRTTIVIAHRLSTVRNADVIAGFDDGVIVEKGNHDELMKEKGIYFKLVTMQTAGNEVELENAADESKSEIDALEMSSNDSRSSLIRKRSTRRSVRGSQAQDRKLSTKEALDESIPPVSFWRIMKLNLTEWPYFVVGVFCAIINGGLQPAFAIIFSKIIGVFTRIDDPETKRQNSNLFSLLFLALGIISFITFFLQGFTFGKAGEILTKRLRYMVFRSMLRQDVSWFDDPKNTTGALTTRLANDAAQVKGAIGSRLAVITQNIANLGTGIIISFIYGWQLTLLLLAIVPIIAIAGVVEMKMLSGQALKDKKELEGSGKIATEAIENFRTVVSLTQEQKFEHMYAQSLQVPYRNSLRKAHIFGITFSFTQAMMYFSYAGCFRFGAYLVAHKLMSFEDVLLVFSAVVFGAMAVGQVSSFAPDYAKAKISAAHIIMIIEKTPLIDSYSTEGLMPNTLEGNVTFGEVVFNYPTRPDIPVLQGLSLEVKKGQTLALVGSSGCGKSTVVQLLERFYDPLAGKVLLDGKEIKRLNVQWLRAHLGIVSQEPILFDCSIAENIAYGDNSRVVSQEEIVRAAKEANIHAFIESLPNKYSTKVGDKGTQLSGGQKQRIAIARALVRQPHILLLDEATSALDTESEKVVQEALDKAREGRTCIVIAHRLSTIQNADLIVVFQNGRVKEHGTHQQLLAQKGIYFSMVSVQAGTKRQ

inhibition at 1 µM (MRP1 (ABCC1)) [%] | SMILES | inhibition at 1 µM (ABCG2 [1]) [%] | inhibition at 5 µM (ABCG2 [2]) [%] | IC50 [3] [nM] | inhibition at 1 µM (P-glycoprotein (ABCB1) [4]) [%] | inhibition at 5 µM (P-glycoprotein (ABCB1) [5]) [%] | inhibition at 5 µM [6] [%] | other results
– | COc1ccc(CCOc2cccc3oc(C(=O)O)cc(=O)c23)cc1OC | 6.1 | 26.7 | – | – | – | – | –
– | O=C(c1cc(=O)c2c(OCc3ccccc3)cccc2o1)N1CCN(Cc2ccccc2)CC1 | 16.5 | 48.3 | – | – | – | – | –
2.36 | COc1ccc2[nH]cc(CCNC(=O)c3cc(=O)c4c(OCCc5ccccc5)cccc4o3)c2c1 | – | – | 160 | -14 | -14.8 | 5.12 | –
– | COc1ccc2c3c([nH]c2c1)[C@H](CC(C)C)N1C(=O)[C@H](CCC(=O)OC(C)(C)C)NC(=O)[C@@H]1C3 | – | – | – | – | – | – | GI50 at 72 h [7]: 18000 nM
3.37 | COc1ccc(CCNC(=O)c2cc(=O)c3c(O)cccc3o2)cc1OC | 34.4 | 62.5 | – | -20.5 | -29 | 5.47 | –
– | O=C(c1cc(=O)c2c(O)cccc2o1)N1CCN(c2ccccc2)CC1 | 5.5 | 9.8 | – | – | – | – | –
– | CC(C)=CCc1c(O)cc2oc(-c3ccccc3)cc(=O)c2c1O | – | – | – | – | – | – | selectivity ratio (ABCG2 [8]): 40
1.91 | COc1ccc2[nH]cc(CCNC(=O)c3cc(=O)c4c(OCc5ccccc5)cccc4o3)c2c1 | – | – | 180 | -9.11 | -19.4 | 5.14 | GI50 at 72 h [7]: 35000 nM; Activity (HEK293 [9]): Non-toxic
– | O=C(O)c1cc(=O)c2c(O)cccc2o1 | -1.2 | -2 | – | – | – | – | –
– | O=C(c1cc(=O)c2c(OCc3ccccc3)cccc2o1)N1CCN(c2ccccn2)CC1 | 18.1 | 46.2 | – | – | – | – | –
1.13 | COc1ccc2[nH]cc(CCNC(=O)c3cc(=O)c4c(OCc5ccc(C)cc5)cccc4o3)c2c1 | – | – | 200 | -4.29 | -21.9 | 3.09 | –
10.8 | COc1ccc(CCNC(=O)c2cc(=O)c3c(OCc4ccccc4)cccc3o2)cc1OC | – | – | – | -25.5 | -22.9 | – | GI50 at 72 h [7]: 60000 nM; Activity (HEK293 [9]): 35%; Activity (HEK293 [10]): inactive; Drug uptake (HEK293 [11]): Not Active; Drug uptake (HEK293 [12]): Not Active; inhibition (INH) [13]: Active
5.57 | COc1ccc(CCNC(=O)c2cc(=O)c3c(OCCc4ccc(OC)c(OC)c4)cccc3o2)cc1OC | – | – | 470 | -16.6 | -0.11 | 10.8 | –
2.58 | COc1ccc2[nH]cc(CCNC(=O)c3cc(=O)c4c(OCc5ccc(Br)cc5)cccc4o3)c2c1 | – | – | 110 | -1.75 | -16.1 | 2.86 | selectivity ratio (ABCG2 [8]): 2000; inhibition (INH) [14]: Active; Drug metabolism (HEK293 [15]): Not Active; inhibition (INH) [16]: Active; Activity (HEK293 [10]): inactive; Drug uptake (HEK293 [11]): Not Active; Drug uptake (HEK293 [12]): Not Active; inhibition (INH) [13]: Active; Activity (HEK293 [17]): < 25%
– | O=C(c1cc(=O)c2c(OCc3ccccc3)cccc2o1)N1CCN(c2ccccc2)CC1 | 21.3 | 66.1 | – | – | – | – | –
